Data set [1] deals with VL51. The data set is described as follows: Induction of mitochondrial membrane potential depolarization in human VL51 cells at 0.5 to 1 uM measured after 24 hrs by JC-1 fluorescent dye based flow cytometry analysis. The data set is classed as functional, cell-based. Conditions: dose 0.5-1 µM. The gist of the method: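 VL51 cells treated 24 h at 0.5 and 1.0 μM, labelled with JC-1, analysed by flow cytometry in FL1 and FL2 channels.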

A further data set concerns A549. The data set is described as follows: Induction of cell cycle arrest in human A549 cells assessed as accumulation of cells at G2/M phase at 5 uM incubated for 24 hrs by PI staining based flow cytometry analysis. The data set is classed as functional. In short, it runs like this:
(§1)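 Seeding in 6-well plates, 2 mL medium: A549 5×10^4, CCRF-CEM 2.5×10^5, VL51 2.0×10^5. 24 h treatment, A549 detached with trypsin-EDTA. Cells fixed in 70% ice-cold ethanol, PI-labelled, analysed by flow cytometry. Mean of two independent experiments.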

Data set [2] can be described thus: Cytotoxicity against resting human PBL cells assessed as inhibition of cell growth measured after 72 hrs by MTT assay. The data set is classed as toxicity, cell-based. The settings on record: resting human peripheral blood lymphocytes (PBL).
The target of another data set is Tubulin. As to the kind of experiment: Inhibition of tubulin assembly (unknown origin). The data set is classed as protein-complex assay, Homo sapiens.
Data set [3] addresses T1, Tubulin (Homo sapiens) (UniProt P68371+Q9H4B7+P0DPH7+P68366+Q13509+Q71U36+P04350+Q3ZCM7+P07437+P68363+Q9BQE3+Q6PEY2+Q13885+Q9BVA1+Q9BUF5). The data set is described as follows: Inhibition of [3H]colchicine binding to tubulin (unknown origin) at 25 uM relative to control. The data set is classed as protein-complex assay. The gist of the method: (§2)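 Colchicine-site competition: 0.5 μM tubulin with 5.0 μM [3H]colchicine and inhibitor at 5.0 μM, or 25 μM where stated.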

Data set [4] has as its system VL51. The data set is described as follows: Induction of cell cycle arrest in human VL51 cells assessed as accumulation of cells at G2/M phase at 5 uM incubated for 24 hrs by PI staining based flow cytometry analysis. The data set is classed as functional. In short, it runs like this: as §1
Data set [5] has as its system VL51. The data set is described as follows: Induction of cell cycle arrest in human VL51 cells assessed as increase in mitotic cells at 0.5 to 1 uM incubated for 24 hrs by PI staining based flow cytometry analysis. The data set is classed as functional. Conditions: dose 0.5-1 µM.
The target of data set [6] is T1, Tubulin (Homo sapiens). As to the kind of experiment: Inhibition of [3H]colchicine binding to tubulin (unknown origin) at 5 uM relative to control. Format: protein-complex assay. The gist of the method: as §2
A short description of data set [7]: Cytotoxicity against PHA-induced human PBL cells assessed as inhibition of cell growth measured after 72 hrs by MTT assay. The data set is classed as toxicity, cell-based. The settings on record: PHA-induced human peripheral blood lymphocytes (PBL).
A further data set deals with CCRF-CEM. The data set is described as follows: Induction of cell cycle arrest in human CCRF-CEM cells assessed as accumulation of cells at G2/M phase at 10 uM incubated for 24 hrs by PI staining based flow cytometry analysis. Format: functional. The gist of the method: as §1

Calls of active or inactive are those of the source. No cut-off for these calls is given here. Some results are limits rather than exact numbers.

For `COc1ccc(Cn2cc3c(c2-c2ccccc2)CCCc2cnoc2-3)cc1`, the result with VL51 [1] and with VL51 [5] was inactive. Besides, the outcome with A549, in the data set on VL51 [4] and with CCRF-CEM was Active. In addition, the IC50 at 72 h in data set [2] and in data set [7] was > 10 µM throughout. Besides, the IC50 on Tubulin was determined as 1.1 µM. The inhibition was found to be 19% on Tubulin (Homo sapiens) [3] and 1.8% at Tubulin (Homo sapiens) [6].
Compound `COc1ccc(Cn2cc3c(c2-c2ccc(OC)cc2)CCCc2cnoc2-3)cc1` came in with an IC50 against Tubulin of 4.6 µM. At Tubulin (Homo sapiens) [6], this compound showed an inhibition of 7.7%.

(Values after ChEMBL document CHEMBL5321217, “Identification of pyrrolo[3',4':3,4]cyclohepta[1,2-d][1,2]oxazoles as promising new candidates for the treatment of lymphomas” (Eur J Med Chem, 2023).)
